Data published in ChEMBL document CHEMBL4130495, “Design, synthesis and biological evaluations of N-Hydroxy thienopyrimidine-2,4-diones as inhibitors of HIV reverse transcriptase-associated RNase H” (Eur J Med Chem, 2017).

Key:
[1] = test system: P4R5; assay: Cytotoxicity in human P4R5 cells assessed as reduction in cell viability by MTS assay
[2] = test system: Human immunodeficiency virus 1; assay: Antiviral activity against HIV1 infected in human P4R5 cells assessed as reduction in viral infection preincubated with cells for 24 hrs followed by viral infection measured after 48 hrs by fluorescence based beta-galactosidase reporter gene based MAGI assay; type: functional, organism-based
[3] = molecular target: Human immunodeficiency virus type 1 integrase (Human immunodeficiency virus 1, UniProt Q7ZJM1); assay: Inhibition of HIV1 integrase pre-incubated for 10 mins before DNA substrate addition and measured after 30 mins
[4] = molecular target: Human immunodeficiency virus type 1 reverse transcriptase (Human immunodeficiency virus 1, UniProt Q72547); assay: Inhibition of RNH activity of recombinant HIV1 reverse transcriptase RNase H assessed as reduction in internal cleavage of RNA strand using RNA/DNA duplex substrate HTS-1
[5] = molecular target: Gag-Pol polyprotein (Human immunodeficiency virus type 1 group M subtype B (isolate HXB2)(HIV-1), UniProt P04585); assay: Inhibition of polymerase activity of recombinant HIV1 reverse polymerase assessed as reduction in extension of an 18 nucleotide DNA primer using template/primer and dNTPs incubated for 30 mins; design: species or system Human immunodeficiency virus 1
Summary of the method: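 Recombinant HIV-1 RT (20 nM) was used with 40 nM template/primer (18-nt DNA primer annealed to a 100-nt DNA template) and 10 µM dNTPs in 50 mM Tris pH 7.8, 50 mM NaCl, with 1% DMSO and increasing compound concentrations. Reactions were started with 6 mM MgCl₂, run 30 min at 37 °C, and stopped with 100 mM EDTA. IC50 is reported as mean ± SD of ≥2 independent experiments.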

Chain of Human immunodeficiency virus type 1 integrase (Q7ZJM1 whole entry): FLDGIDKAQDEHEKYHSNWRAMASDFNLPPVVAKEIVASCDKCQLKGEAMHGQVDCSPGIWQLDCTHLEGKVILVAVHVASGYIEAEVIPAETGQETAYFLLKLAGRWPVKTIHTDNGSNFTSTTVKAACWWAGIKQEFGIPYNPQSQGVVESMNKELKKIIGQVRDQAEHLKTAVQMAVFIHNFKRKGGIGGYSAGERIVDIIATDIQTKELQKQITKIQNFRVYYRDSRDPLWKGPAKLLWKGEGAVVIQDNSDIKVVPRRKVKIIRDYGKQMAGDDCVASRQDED

SMILES	CC50 ([1]; P4R5 cells) [µM]	EC50 [2] [µM]	IC50 [3] [µM]	IC50 [4] [µM]	IC50 [5] [µM]	CC50 ([1]; P4R5) [µM]
O=c1[nH]c2cc(-c3ccc(F)cc3)sc2c(=O)n1O	> 100	> 20	17	0.2	> 10	
O=C1Cc2cc(-c3ccccc3)ccc2C(=O)N1O		16	2	1.3	> 10	19
O=c1[nH]c2cc(-c3ccccc3)sc2c(=O)n1O		11	4.5	0.1	> 10	28
O=c1[nH]c2sccc2c(=O)n1O		18	35	0.2	> 10	54
Cc1csc2[nH]c(=O)n(O)c(=O)c12		> 20	12	0.1	> 10	81
O=c1[nH]c2sc(-c3ccccc3)cc2c(=O)n1O	> 100	> 20	2.2	0.084	> 10	
O=c1[nH]c2cc(-c3ccccc3)ccc2c(=O)n1O		3.8	11	0.2	> 10	6
O=c1[nH]c2cc(-c3ccc(Cl)cc3)sc2c(=O)n1O	> 100	> 20	23	0.07	> 10	
Cc1sc2[nH]c(=O)n(O)c(=O)c2c1C		8.9	8.4	0.1	> 10	62
O=c1[nH]c2c(c(=O)n1O)CN(Cc1ccccc1)CC2			> 100		> 10	
O=c1[nH]c2cc(-c3ccc(Cl)cc3)ccc2c(=O)n1O		4.5		0.2	> 10	9.9
Cc1c(C(=O)O)sc2[nH]c(=O)n(O)c(=O)c12	> 100	> 20	7.9	0.1	> 10	
O=c1[nH]c2scc(-c3ccccc3)c2c(=O)n1O	> 100	14	1.3	0.1	> 10	
O=c1[nH]c2sc(Cc3ccccc3)cc2c(=O)n1O	> 100	> 20	5	0.043	> 10	
O=c1[nH]c2scc(-c3ccc(Cl)cc3)c2c(=O)n1O	> 100	7.4	2.1	0.04	> 10	
